Results from ChEMBL document CHEMBL4138312 (J Med Chem, 2018).
pIC50: −log10 of the molar value.

Tests used:
[1] = biological target: Tyrosine-protein kinase JAK1 (Homo sapiens, UniProt P23458); assay: Inhibition of cytoplasmic recombinant human GST-tagged JAK1 (886 to 1154 residues) expressed in insect cells using FITC-C6-KKHTDDGYMPMSPGVA-NH as substrate after 10 mins by caliper assay
How it was run: (§1)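 Biochemical kinase inhibition IC50 measured at 5 mM ATP. Values are the geometric mean of at least two independent experiments.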

[2] = biological target: Tyrosine-protein kinase JAK2 (Homo sapiens, UniProt O60674); assay: Inhibition of recombinant human JAK2 (831 to 1132 residues) expressed in insect cells using 5FAM-GEEPLYWSFPAKKK-NH2 as substrate after 10 mins by caliper assay; how it was run: as §1
[3] = biological target: T1, Tyrosine-protein kinase JAK3 (Homo sapiens, UniProt P52333); assay: Inhibition of recombinant human JAK3 (781 to 1124 residues) expressed in insect cells using 5FAM-GEEPLYWSFPAKKK-NH2 as substrate after 10 mins by caliper assay; how it was run: as §1
T1 sequence (P52333 whole entry): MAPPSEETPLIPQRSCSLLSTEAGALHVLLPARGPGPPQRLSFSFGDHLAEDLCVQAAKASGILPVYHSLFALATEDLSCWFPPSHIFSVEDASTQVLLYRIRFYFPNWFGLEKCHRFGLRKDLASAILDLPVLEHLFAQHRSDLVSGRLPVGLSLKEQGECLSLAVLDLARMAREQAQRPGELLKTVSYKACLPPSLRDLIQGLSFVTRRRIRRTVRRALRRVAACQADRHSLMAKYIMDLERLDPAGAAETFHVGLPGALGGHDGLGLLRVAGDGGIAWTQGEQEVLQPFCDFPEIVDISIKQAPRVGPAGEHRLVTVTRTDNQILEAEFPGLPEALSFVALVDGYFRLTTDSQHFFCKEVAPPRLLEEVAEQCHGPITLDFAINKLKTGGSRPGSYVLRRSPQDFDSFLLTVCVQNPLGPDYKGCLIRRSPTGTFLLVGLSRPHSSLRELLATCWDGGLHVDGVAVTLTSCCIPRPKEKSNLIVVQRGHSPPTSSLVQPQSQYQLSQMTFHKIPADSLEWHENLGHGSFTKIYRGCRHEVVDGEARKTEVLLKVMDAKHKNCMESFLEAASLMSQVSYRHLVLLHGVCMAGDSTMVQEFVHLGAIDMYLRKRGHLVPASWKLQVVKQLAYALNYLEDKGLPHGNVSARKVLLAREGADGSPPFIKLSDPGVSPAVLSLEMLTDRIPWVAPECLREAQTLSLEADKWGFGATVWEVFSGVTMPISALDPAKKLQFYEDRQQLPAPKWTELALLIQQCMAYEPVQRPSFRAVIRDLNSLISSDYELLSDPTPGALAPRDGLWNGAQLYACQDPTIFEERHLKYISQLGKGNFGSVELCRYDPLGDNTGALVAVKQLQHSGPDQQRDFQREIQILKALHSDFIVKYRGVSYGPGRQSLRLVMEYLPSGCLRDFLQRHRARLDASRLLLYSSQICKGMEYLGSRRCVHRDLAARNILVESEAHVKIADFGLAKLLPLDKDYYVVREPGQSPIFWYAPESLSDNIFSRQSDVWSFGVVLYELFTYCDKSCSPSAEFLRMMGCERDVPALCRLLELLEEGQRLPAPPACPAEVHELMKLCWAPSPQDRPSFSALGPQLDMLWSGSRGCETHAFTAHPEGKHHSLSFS

[4] = biological target: JAK2 (Homo sapiens, UniProt O60674); assay: Inhibition of catalytic recombinant human GST-tagged JAK2 expressed in baculovirus at 1 uM
How it was run: (§2)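 Kinase panel of 386 kinases, each screened at a single concentration of 1 μM.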

[5] = biological target: T2, Tyrosine-protein kinase JAK3 (Homo sapiens) (UniProt P52333); assay: Inhibition of recombinant human GST-tagged JAK3 (781 to 1124 residues) expressed in baculovirus at 1 uM
T2 sequence (whole entry): T1 sequence (P52333 whole entry)
How it was run: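 Single-concentration screen at 1 μM across a panel of 386 kinases to profile broad kinase selectivity.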

[6] = biological target: T3, NUAK family SNF1-like kinase 1 (Homo sapiens) (UniProt O60285); assay: Inhibition of recombinant human full length His-tagged NUAK1 expressed in baculovirus at 1 uM; how it was run: as §2
T3 sequence (whole entry): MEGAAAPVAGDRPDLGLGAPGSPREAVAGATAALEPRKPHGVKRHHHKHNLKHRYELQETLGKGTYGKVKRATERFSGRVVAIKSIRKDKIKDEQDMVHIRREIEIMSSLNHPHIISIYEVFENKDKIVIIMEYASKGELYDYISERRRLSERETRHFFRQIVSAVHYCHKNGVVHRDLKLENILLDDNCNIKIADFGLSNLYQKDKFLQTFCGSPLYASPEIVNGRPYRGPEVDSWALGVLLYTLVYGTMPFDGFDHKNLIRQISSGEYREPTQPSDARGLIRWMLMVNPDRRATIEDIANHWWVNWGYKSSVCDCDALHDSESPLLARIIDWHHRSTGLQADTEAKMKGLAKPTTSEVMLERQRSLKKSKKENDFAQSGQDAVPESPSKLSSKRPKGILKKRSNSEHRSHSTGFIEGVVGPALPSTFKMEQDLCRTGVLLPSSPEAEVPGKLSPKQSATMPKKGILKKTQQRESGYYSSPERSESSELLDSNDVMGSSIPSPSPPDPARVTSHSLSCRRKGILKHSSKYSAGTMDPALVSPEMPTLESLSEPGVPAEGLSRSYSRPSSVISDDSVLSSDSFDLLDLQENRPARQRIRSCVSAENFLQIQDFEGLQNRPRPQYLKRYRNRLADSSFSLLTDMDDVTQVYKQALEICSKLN

[7] = biological target: Leucine-rich repeat serine/threonine-protein kinase 2 (Homo sapiens) (UniProt Q5S007); assay: Inhibition of recombinant human full length GST-tagged catalytic LRRK2 expressed in baculovirus at 1 uM; how it was run: as §2
[8] = Volume of distribution at steady state in CD1 mouse at 3 mg/kg, iv by LC/MS/MS analysis; assay type: ADME, organism-based; conditions: in vivo, read-out: Vdss
How it was run: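 Mouse pharmacokinetics after a single iv dose of 3 mg/kg in 10% HPbCD + 5% dextrose in WFI at pH 4. Plasma clearance, half-life and steady-state volume of distribution were derived.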

[9] = AUC in CD1 mouse at 10 mg/kg, po by LC/MS/MS analysis; assay type: ADME, organism-based; conditions: in vivo
How it was run: (§3)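 Mouse pharmacokinetics after oral dosing at 10 or 50 mg/kg. The 10 mg/kg dose was given in 10% HPbCD + 5% dextrose in WFI at pH 4. The 50 mg/kg dose was given in 5% SBECD in WFI at pH 2. Plasma exposure (AUC), half-life and oral bioavailability were derived.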

[10] = Oral bioavailability in CD1 mouse at 10 mg/kg administered via gavage by LC/MS/MS analysis; assay type: ADME, organism-based; conditions: in vivo; how it was run: as §3
[11] = Half life in CD1 mouse at 50 mg/kg, po administered via gavage by LC/MS/MS analysis; assay type: ADME, organism-based; conditions: in vivo; how it was run: as §3
[12] = Protein binding in CD1 mouse plasma assessed as unbound fraction; assay type: ADME, cell-free
[13] = test system: Mus musculus; assay: Time above EC50 for inhibition of JAK1 in CD1 mouse at 50 mg/kg, po administered via gavage; conditions: in vivo

Chain of Tyrosine-protein kinase JAK1 (P23458 whole entry, the tested form may be a part): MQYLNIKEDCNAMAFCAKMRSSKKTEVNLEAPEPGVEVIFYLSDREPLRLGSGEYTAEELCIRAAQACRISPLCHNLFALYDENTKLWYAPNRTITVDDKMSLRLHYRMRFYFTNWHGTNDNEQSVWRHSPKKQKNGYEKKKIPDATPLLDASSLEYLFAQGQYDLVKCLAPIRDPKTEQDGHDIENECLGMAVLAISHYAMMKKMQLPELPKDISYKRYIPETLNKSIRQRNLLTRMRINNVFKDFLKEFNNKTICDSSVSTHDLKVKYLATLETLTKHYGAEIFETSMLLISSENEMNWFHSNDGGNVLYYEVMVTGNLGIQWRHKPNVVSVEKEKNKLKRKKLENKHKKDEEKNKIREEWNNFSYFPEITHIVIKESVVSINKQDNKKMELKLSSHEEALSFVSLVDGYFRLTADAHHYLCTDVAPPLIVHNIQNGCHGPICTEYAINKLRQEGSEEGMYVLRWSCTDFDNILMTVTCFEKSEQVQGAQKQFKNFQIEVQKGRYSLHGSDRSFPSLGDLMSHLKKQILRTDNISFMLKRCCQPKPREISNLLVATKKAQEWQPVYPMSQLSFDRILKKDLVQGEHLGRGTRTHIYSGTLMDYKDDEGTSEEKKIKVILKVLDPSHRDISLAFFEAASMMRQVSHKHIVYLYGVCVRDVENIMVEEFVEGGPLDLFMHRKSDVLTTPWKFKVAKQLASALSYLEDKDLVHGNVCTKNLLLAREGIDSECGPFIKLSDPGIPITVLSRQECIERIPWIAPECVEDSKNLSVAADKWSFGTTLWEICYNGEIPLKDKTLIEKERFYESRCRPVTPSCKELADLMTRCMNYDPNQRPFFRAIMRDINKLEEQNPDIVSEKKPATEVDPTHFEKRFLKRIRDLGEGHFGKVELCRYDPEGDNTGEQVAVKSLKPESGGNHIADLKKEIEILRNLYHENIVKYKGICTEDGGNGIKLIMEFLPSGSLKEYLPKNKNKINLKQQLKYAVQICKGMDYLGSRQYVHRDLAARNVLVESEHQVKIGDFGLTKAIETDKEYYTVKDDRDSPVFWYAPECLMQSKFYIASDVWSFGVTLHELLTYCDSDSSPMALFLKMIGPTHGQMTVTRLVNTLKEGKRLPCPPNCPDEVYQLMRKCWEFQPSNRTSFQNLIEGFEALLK
Chain of Leucine-rich repeat serine/threonine-protein kinase 2 (Homo sapiens) (Q5S007 whole entry): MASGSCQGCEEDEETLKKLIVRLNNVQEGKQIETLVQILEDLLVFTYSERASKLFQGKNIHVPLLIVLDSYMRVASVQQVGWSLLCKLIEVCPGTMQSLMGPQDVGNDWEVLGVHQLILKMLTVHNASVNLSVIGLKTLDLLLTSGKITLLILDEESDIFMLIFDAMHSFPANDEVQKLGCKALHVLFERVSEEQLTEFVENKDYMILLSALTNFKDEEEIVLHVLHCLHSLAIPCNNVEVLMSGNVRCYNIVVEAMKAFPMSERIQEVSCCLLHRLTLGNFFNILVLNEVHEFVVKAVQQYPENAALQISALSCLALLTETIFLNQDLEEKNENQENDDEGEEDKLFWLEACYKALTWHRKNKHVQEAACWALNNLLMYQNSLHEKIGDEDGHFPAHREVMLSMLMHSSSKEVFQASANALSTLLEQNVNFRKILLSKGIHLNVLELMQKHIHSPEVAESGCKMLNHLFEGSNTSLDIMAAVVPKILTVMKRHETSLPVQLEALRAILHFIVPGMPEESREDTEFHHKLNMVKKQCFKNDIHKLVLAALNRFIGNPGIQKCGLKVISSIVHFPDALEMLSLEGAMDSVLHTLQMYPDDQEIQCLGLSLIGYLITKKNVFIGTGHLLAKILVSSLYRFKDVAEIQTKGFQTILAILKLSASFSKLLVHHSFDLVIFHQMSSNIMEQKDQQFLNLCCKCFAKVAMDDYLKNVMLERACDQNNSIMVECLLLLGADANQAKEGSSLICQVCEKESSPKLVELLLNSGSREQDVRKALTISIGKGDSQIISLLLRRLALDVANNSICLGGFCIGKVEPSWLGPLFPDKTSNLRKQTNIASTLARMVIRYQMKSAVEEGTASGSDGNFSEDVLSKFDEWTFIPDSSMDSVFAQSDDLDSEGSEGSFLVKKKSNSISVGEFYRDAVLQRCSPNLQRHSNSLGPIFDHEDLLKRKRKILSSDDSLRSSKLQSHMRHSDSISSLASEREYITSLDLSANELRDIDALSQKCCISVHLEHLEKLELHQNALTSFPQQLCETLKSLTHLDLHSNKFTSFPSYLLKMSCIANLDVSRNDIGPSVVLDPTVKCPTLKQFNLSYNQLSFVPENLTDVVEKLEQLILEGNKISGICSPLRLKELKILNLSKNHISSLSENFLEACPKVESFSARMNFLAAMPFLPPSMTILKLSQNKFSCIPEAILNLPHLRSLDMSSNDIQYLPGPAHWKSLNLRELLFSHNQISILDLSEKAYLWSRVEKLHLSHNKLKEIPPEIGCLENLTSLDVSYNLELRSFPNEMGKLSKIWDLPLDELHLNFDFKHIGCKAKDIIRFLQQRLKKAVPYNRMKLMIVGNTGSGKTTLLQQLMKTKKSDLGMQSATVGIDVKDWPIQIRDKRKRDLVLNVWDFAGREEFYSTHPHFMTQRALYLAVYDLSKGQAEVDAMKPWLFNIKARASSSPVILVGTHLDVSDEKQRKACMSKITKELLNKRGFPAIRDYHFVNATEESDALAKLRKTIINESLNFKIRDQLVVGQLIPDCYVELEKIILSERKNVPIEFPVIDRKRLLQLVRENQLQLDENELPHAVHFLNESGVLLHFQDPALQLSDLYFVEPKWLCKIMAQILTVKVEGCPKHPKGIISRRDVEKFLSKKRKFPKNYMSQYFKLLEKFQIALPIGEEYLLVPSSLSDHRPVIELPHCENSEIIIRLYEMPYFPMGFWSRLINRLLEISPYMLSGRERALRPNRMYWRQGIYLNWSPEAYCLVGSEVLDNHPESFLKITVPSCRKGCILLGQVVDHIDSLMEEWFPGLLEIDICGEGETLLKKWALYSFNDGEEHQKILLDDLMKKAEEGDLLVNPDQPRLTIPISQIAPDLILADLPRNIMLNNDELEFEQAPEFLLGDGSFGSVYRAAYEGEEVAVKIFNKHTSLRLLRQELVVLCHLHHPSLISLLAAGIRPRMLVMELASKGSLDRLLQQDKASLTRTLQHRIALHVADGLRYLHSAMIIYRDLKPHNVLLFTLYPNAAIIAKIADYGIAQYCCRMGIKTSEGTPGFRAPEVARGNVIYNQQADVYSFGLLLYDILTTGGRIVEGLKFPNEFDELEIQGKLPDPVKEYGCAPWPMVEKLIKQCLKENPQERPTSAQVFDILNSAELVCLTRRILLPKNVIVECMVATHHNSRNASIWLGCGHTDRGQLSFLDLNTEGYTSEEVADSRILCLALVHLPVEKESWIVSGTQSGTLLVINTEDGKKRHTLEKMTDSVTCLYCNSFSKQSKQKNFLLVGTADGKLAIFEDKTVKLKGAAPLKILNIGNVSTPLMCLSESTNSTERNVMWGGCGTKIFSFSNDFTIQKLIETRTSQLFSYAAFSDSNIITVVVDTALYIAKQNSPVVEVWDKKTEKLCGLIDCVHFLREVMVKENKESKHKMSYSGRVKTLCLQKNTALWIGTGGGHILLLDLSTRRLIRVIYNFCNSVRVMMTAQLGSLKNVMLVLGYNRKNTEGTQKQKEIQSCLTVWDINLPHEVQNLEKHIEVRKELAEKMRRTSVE
Chain of Tyrosine-protein kinase JAK2 (O60674 whole entry, the tested form may be a part): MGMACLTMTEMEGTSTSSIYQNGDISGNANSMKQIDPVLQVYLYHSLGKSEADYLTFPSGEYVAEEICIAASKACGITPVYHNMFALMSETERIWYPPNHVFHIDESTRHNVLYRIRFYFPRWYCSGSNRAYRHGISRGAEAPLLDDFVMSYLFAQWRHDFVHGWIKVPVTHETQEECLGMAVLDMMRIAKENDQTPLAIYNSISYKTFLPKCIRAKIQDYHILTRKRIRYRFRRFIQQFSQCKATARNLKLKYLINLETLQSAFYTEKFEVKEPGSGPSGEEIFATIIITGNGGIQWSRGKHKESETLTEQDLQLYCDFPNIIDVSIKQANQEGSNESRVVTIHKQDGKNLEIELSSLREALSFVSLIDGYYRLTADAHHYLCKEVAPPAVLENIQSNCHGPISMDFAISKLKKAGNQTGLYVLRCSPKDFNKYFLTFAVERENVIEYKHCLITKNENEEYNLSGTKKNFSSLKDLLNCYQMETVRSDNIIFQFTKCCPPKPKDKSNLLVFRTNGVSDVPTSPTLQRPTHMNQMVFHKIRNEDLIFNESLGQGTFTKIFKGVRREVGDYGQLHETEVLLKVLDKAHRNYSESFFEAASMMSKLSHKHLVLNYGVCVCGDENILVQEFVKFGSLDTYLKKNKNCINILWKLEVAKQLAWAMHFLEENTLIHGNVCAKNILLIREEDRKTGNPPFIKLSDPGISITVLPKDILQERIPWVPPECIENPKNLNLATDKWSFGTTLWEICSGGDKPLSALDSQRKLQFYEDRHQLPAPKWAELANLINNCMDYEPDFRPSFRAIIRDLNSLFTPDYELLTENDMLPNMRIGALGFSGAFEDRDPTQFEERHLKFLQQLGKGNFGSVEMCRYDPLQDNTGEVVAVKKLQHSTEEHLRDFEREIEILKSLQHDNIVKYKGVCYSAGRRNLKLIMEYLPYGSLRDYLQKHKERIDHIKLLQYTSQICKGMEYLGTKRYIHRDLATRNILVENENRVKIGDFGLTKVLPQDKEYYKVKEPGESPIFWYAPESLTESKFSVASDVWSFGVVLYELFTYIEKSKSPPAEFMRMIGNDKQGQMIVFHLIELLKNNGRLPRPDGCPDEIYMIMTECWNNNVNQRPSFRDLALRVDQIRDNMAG
Chain of JAK2 (O60674 whole entry): as the sequence (O60674 whole entry, the tested form may be a part) above

pIC50 [1]: 7.47
pIC50 [2]: < 4.52
pIC50 [3]: < 4.52
inhibition at 1 µM [4]: 31%
inhibition [5]: 46%
inhibition [6]: 71%
inhibition [7]: 71%
Vd [8]: 10.3 L/kg
AUC [9]: 2.65 µM·h
bioavailability [10]: 30%
half-life [11]: 5.3 h
fraction unbound [12]: 0.15
Time [13]: 12 h
Compound: CC[C@@H](C)Nc1nc(Nc2cc(N3C[C@@H]4C[C@H]3CN4C)cnc2F)ncc1C
